ChEMBL document CHEMBL4321879, “Novel Class of Colony-Stimulating Factor 1 Receptor Kinase Inhibitors Based on an o-Aminopyridyl Alkynyl Scaffold as Potential Treatment for Inflammatory Disorders” (J Med Chem, 2020)

Test system: RAW264.7
Assay: Antiinflammatory activity in mouse RAW264.7 cells assessed as reduction in LPS-induced IL6 release measured after 24 hrs by ELISA
Format: functional, cell-based
Settings: RAW264.7, 24 h
Procedure, shortened: (§1)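 RAW264.7 cells in DMEM with 10% FBS and 0.125% DMSO were incubated with compound, then primed with LPS 1 μg/mL for 24 h. Supernatant TNF-α and IL-6 measured by mouse ELISA. IC50 from log(inhibitor) versus normalized response nonlinear fit.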
`FC(F)(F)c1ccc(CNc2ccc(Cc3c[nH]c4ncc(Cl)cc34)cn2)cn1` [PEXIDARTINIB] gave an IC50 of 430 nM.

Biological target: Macrophage colony-stimulating factor 1 receptor (Homo sapiens, UniProt P07333)
Sequence (P07333 whole entry): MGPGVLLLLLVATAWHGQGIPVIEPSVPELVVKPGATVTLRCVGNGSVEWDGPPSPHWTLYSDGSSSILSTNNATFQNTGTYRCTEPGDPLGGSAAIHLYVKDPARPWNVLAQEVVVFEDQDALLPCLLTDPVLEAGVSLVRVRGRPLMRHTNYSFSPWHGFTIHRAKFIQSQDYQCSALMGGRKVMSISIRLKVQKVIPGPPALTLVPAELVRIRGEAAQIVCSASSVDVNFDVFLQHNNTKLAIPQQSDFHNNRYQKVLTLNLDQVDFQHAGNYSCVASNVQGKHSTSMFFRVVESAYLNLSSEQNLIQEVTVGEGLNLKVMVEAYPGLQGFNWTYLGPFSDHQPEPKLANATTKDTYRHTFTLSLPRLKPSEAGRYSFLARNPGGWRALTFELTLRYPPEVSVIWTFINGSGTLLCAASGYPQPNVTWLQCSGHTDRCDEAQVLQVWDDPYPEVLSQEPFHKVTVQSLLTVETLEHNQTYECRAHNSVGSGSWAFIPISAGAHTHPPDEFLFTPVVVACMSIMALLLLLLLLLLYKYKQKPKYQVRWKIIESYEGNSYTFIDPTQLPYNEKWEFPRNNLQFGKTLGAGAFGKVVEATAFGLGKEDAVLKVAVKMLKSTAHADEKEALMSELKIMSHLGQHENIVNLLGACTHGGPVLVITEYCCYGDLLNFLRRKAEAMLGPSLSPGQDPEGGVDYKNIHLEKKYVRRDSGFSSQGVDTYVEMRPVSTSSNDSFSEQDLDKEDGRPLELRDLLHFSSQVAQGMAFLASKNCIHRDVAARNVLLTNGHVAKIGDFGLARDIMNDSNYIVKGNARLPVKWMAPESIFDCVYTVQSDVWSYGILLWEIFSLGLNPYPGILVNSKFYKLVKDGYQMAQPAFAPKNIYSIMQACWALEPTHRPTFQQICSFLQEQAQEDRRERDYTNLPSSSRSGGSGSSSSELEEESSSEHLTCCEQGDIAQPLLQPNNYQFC
Assay: Inhibition of recombinant CSF1R (unknown origin) using poly (Glu, Tyr)4:1 as substrate measured after 1 hr by ELISA
Settings: not given
Work on `COc1cc(NC(=O)c2ccc(C)c(C#Cc3cc(Cl)cnc3N)c2)cc(OC)c1` yielded an IC50 of 16.6 nM. In the case of `COc1cc(NC(=O)c2ccc(C)c(C#Cc3cc(C(N)=O)cnc3N)c2)cc(OC)c1`, the IC50 is reported as 3.5 nM. Work on `Cc1ccc(NC(=O)c2ccc(Cl)cc2)cc1C#Cc1cc(-c2cnn(C)c2)cnc1N` yielded an IC50 of 7.2 nM. For `COc1ccc(NC(=O)c2ccc(C)c(C#Cc3cc(-c4cnn(C)c4)cnc3N)c2)cc1`, the IC50 was 1.4 nM. `Cc1ccc(C(=O)Nc2cccc(Cl)c2)cc1C#Cc1cc(-c2cnn(C)c2)cnc1N` gave an IC50 of 1.3 nM. In the case of `COc1cc(NC(=O)c2ccc(C(C)C)c(C#Cc3cc(-c4cnn(C)c4)cnc3N)c2)cc(OC)c1`, the IC50 is reported as over 1000 nM. With `COc1cc(NC(=O)c2ccc(C)c(C#Cc3cccnc3N)c2)cc(OC)c1` the IC50 was 28.5 nM. Compound `Cc1ccc(C(=O)Nc2ccc(CN3CCN(C)CC3)c(C(F)(F)F)c2)cc1C#Cc1cncc2ccccc12` has an IC50 of 46 nM. Compound `Cc1ccc(C(=O)Nc2ccccc2)cc1C#Cc1cc(-c2cnn(C)c2)cnc1N` has an IC50 of 6.5 nM. Work on `Cc1ccc(C(=O)Nc2ccc(Cl)c(Cl)c2)cc1C#Cc1cc(-c2cnn(C)c2)cnc1N` yielded an IC50 of 10.8 nM. For `COc1cc(NC(=O)c2ccc(OC)c(C#Cc3cc(-c4cnn(C)c4)cnc3N)c2)cc(OC)c1`, the IC50 was 263 nM. `Cc1ccc(CNc2ccc(Cl)cc2)cc1C#Cc1cc(-c2cnn(C)c2)cnc1N` showed an IC50 of over 1000 nM. For `Cc1ccc(C(=O)Nc2ccc(Cl)cc2Cl)cc1C#Cc1cc(-c2cnn(C)c2)cnc1N`, the IC50 was 5.9 nM. For `Cc1cc(C(=O)Nc2ccc(Cl)cc2)ccc1C#Cc1cc(-c2cnn(C)c2)cnc1N`, the IC50 was over 1000 nM. With `CNC(=O)c1cnc(N)c(C#Cc2cc(C(=O)Nc3cc(OC)cc(OC)c3)ccc2C)c1` the IC50 was 8.1 nM. In the case of `COc1cc(NC(=O)c2ccc(C)c(C#Cc3cccnc3)c2)cc(OC)c1`, the IC50 is reported as 219 nM. With `COc1cc(NC(=O)c2ccc(C)c(C#Cc3cncc4ccccc34)c2)cc(OC)c1` the IC50 was 23.4 nM. `Cc1ccc(C(=O)Nc2ccc(C(F)(F)F)cc2)cc1C#Cc1cc(-c2cnn(C)c2)cnc1N` gave an IC50 of 3 nM. `COc1cc(NC(=O)c2ccc(Cl)c(C#Cc3cc(-c4cnn(C)c4)cnc3N)c2)cc(OC)c1` gave an IC50 of 6.5 nM. Compound `COc1cc(NC(=O)c2ccc(C)c(C#Cc3cc(-c4cnn(C)c4)cnc3N)c2)cc(OC)c1` has an IC50 of 2.6 nM. For `COc1ccccc1NC(=O)c1ccc(C)c(C#Cc2cc(-c3cnn(C)c3)cnc2N)c1`, the IC50 was 20.2 nM. Work on `Cc1ccc(C(=O)N(C)c2ccc(Cl)cc2)cc1C#Cc1cc(-c2cnn(C)c2)cnc1N` yielded an IC50 of over 1000 nM. With `Cc1ccc(C(=O)Nc2cccc(C(F)(F)F)c2)cc1C#Cc1cc(-c2cnn(C)c2)cnc1N` the IC50 was 2.4 nM. Compound `COC(=O)c1cnc(N)c(C#Cc2cc(C(=O)Nc3cc(OC)cc(OC)c3)ccc2C)c1` has an IC50 of 5.5 nM. `COc1cc(NC(=O)c2ccc(C)c(C#Cc3cnc4cccnn34)c2)cc(OC)c1` gave an IC50 of 25.1 nM. Compound `COc1cccc(NC(=O)c2ccc(C)c(C#Cc3cc(-c4cnn(C)c4)cnc3N)c2)c1` has an IC50 of 1.4 nM. Work on `COc1cc(NC(=O)c2cccc(C#Cc3cc(-c4cnn(C)c4)cnc3N)c2)cc(OC)c1` yielded an IC50 of 16.1 nM. `COc1cc(NC(=O)c2ccc(F)c(C#Cc3cc(-c4cnn(C)c4)cnc3N)c2)cc(OC)c1` showed an IC50 of 160 nM. `COc1cc(NC(=O)c2ccc(C(F)(F)F)c(C#Cc3cc(-c4cnn(C)c4)cnc3N)c2)cc(OC)c1` gave an IC50 of over 1000 nM. Compound `Cc1ccc(C(=O)Nc2ccccc2Cl)cc1C#Cc1cc(-c2cnn(C)c2)cnc1N` has an IC50 of 318 nM.

Biological target: Fibroblast growth factor receptor 3 (Homo sapiens, UniProt P22607)
Sequence (P22607 whole entry, the tested form may be a part): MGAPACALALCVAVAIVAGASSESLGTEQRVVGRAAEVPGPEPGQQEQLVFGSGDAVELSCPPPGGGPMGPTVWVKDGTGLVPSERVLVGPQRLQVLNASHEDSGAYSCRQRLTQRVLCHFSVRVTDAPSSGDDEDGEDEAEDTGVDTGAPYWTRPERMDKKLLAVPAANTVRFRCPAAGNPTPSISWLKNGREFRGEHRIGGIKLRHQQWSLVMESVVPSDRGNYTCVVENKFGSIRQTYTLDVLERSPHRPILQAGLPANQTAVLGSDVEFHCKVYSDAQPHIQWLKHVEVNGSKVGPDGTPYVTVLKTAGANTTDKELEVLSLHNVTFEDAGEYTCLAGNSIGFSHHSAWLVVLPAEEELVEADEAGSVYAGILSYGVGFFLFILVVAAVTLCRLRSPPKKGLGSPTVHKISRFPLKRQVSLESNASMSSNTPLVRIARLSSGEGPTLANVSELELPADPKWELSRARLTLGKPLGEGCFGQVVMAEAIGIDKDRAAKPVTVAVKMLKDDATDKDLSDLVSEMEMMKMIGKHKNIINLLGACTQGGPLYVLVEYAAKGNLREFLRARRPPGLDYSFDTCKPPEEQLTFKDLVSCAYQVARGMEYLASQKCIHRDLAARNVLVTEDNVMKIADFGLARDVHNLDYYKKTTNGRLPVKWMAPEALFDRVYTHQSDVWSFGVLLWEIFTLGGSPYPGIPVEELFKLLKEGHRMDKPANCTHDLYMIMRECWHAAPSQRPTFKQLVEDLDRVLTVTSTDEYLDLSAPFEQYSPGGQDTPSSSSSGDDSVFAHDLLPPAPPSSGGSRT
Assay: Inhibition of recombinant human N-terminal His6-tagged FGFR3 (447 to 761 residues) expressed in baculovirus infected Sf21 insect cells using poly (Glu, Tyr)4:1 as substrate measured after 1 hr by ELISA
Settings: not given
Procedure, shortened: (§2)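 Recombinant kinase was incubated with compound in reaction buffer containing 5 μM ATP, in wells precoated with poly(Glu,Tyr) 4:1, for 1 h at 37 °C. Phosphorylation was detected by ELISA.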
In the case of `COc1cc(NC(=O)c2ccc(C)c(C#Cc3cncc4ccccc34)c2)cc(OC)c1`, the IC50 is reported as over 1000 nM.

Biological target: Fibroblast growth factor receptor 1 (Homo sapiens, UniProt P11362)
Sequence (P11362 whole entry, the tested form may be a part): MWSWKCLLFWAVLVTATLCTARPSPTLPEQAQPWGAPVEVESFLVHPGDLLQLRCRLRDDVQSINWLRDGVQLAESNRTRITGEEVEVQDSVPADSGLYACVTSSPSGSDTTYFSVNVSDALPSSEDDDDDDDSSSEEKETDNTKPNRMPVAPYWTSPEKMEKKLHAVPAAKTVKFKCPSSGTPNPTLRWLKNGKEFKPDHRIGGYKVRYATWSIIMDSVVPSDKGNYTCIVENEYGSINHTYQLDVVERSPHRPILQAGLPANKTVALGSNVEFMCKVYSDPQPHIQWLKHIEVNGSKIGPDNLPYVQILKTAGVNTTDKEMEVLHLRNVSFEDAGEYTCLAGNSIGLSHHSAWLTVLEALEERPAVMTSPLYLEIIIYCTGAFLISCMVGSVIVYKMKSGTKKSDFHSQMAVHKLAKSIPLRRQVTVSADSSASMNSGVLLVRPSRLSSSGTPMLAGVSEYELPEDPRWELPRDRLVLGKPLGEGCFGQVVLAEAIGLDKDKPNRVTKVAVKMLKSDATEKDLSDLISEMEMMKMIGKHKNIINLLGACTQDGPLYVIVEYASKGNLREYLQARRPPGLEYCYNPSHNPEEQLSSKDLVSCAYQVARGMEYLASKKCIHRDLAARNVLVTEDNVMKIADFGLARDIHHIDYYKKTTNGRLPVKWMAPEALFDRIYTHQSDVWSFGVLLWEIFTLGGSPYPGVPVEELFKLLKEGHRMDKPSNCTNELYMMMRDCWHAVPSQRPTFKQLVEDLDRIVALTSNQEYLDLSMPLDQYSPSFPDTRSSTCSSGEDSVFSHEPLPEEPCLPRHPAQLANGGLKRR
Assay: Inhibition of recombinant human N-terminal GST-tagged FGFR1 (456 to 765 residues) expressed in baculovirus infected Sf21 insect cells using poly (Glu, Tyr)4:1 as substrate measured after 1 hr by ELISA
Settings: not given
Procedure, shortened: as §2
`COc1cc(NC(=O)c2ccc(C)c(C#Cc3cncc4ccccc34)c2)cc(OC)c1` showed an IC50 of over 1000 nM.

Biological target: Fibroblast growth factor receptor 2 (Homo sapiens, UniProt P21802)
Sequence (P21802 whole entry, the tested form may be a part): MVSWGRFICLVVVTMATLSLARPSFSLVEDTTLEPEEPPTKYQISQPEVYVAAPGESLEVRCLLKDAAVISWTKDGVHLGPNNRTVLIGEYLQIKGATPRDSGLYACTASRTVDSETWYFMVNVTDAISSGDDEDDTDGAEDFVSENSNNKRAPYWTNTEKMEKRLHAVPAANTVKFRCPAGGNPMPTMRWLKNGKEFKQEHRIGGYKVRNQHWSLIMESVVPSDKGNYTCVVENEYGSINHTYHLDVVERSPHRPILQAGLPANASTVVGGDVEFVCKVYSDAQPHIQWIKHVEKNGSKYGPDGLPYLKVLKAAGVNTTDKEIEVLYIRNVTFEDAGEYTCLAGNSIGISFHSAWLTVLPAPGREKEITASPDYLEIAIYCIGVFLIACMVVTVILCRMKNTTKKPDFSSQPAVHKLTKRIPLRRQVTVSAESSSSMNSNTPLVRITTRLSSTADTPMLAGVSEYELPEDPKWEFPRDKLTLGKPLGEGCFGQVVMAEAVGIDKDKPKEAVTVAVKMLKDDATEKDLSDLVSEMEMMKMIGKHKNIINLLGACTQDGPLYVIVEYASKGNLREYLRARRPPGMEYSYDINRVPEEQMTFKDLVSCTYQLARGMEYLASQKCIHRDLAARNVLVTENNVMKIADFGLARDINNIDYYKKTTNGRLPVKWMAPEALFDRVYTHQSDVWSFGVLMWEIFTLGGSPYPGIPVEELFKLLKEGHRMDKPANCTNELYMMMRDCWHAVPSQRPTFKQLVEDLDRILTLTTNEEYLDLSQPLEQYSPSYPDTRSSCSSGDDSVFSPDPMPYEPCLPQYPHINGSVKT
Assay: Inhibition of recombinant human N-terminal His6-tagged FGFR2 (456 to 770 residues) expressed in baculovirus infected Sf21 insect cells using poly (Glu, Tyr)4:1 as substrate measured after 1 hr by ELISA
Settings: not given
Procedure, shortened: as §2
In the case of `COc1cc(NC(=O)c2ccc(C)c(C#Cc3cncc4ccccc34)c2)cc(OC)c1`, the IC50 is reported as over 1000 nM.

Biological target: Fibroblast growth factor receptor 4 (Homo sapiens, UniProt P22455)
Sequence (P22455 whole entry, the tested form may be a part): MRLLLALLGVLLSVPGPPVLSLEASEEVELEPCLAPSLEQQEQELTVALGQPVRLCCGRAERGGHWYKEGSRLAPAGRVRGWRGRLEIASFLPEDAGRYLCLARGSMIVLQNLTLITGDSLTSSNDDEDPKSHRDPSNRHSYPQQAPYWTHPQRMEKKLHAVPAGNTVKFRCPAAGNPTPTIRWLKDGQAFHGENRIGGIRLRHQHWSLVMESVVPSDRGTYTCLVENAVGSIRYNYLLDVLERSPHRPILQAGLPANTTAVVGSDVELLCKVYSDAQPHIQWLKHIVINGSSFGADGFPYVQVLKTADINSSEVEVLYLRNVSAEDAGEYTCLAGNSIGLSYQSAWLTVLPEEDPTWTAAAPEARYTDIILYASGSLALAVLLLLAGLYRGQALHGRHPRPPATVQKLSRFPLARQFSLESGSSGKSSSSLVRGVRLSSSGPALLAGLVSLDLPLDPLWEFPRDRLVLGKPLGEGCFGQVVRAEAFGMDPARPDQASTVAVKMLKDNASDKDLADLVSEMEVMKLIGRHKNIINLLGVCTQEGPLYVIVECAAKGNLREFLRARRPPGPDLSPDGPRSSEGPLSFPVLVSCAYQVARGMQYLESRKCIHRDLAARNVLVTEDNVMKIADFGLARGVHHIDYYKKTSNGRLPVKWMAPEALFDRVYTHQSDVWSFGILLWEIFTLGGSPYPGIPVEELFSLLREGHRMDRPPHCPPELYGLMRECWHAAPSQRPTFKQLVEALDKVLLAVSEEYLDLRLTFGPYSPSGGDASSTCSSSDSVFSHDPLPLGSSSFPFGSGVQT
Assay: Inhibition of recombinant human N-terminal His6-tagged FGFR4 (442 to 755 residues) expressed in baculovirus infected Sf21 insect cells using poly (Glu, Tyr)4:1 as substrate measured after 1 hr by ELISA
Settings: not given
Procedure, shortened: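 ELISA kinase assay: recombinant kinase added to wells precoated with poly(Glu,Tyr)4:1 and incubated with compound in reaction buffer containing 5 μM ATP, 37 °C for 1 h; wells then washed before antibody detection.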
In the case of `COc1cc(NC(=O)c2ccc(C)c(C#Cc3cncc4ccccc34)c2)cc(OC)c1`, the IC50 is reported as over 1000 nM.

Test system: RAW264.7
Assay: Antiinflammatory activity in mouse RAW264.7 cells assessed as reduction in LPS-induced TNFalpha release measured after 24 hrs by ELISA
Format: functional, cell-based
Settings: RAW264.7, 24 h
Procedure, shortened: as §1
Work on `FC(F)(F)c1ccc(CNc2ccc(Cc3c[nH]c4ncc(Cl)cc34)cn2)cn1` [PEXIDARTINIB] yielded an IC50 of 400 nM.

Test system: not listed separately
Assay: Cytotoxicity against mouse RAW264.7 cells assessed as reduction in cell viability measured after 24 hrs by CCK8 assay
Format: cell-based
Settings: not given
Procedure, shortened: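 RAW264.7 cells were seeded in triplicate in DMEM and exposed to compound for 24 h. CCK-8 was added, incubated 1 h, and absorbance read at 450 nm with 570 nm reference. CC50 from log(inhibitor) versus normalized response nonlinear fit.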
`FC(F)(F)c1ccc(CNc2ccc(Cc3c[nH]c4ncc(Cl)cc34)cn2)cn1` [PEXIDARTINIB] gave a CC50 at 24 h of 20500 nM.
